{"data": "Measurements gathered from unrelated publications", "target": "Serine/threonine-protein kinase ULK3 (ULK3, Homo sapiens, UniProt Q6PHR2)", "One construct used (Q6PHR2 1-472)": "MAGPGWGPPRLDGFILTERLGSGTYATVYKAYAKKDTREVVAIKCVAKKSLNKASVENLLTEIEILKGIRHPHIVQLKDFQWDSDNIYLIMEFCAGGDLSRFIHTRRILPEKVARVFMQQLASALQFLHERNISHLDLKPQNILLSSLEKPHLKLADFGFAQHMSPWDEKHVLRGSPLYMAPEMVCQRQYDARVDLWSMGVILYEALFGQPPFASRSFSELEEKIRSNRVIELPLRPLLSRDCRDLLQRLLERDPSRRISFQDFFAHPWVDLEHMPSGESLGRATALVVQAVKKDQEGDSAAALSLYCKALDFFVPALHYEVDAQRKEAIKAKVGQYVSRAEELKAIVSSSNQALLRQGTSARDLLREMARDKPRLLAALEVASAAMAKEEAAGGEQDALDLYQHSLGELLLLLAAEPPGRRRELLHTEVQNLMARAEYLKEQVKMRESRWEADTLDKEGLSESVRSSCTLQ", "note": "Lines come from different studies, so protocols differ."}
{"SMILES": "Cc1ccc(C(=O)NCc2ccsc2)cc1C#Cc1cn(C(C)C)c2ncnc(N)c12", "test": "enzyme activity, inhibitor", "setting": "1 µM", "endpoint": "activity vs control", "result": "84%"}
{"SMILES": "COc1cc(Cl)c(C(=O)N[C@@H](CN[C@H]2CC[C@@H](N)CC2)Cc2ccc(C#N)cc2)cc1-c1ccc(CN[C@H](C)c2ccc(C)cc2)o1", "test": "enzyme activity, inhibitor", "setting": "1 µM", "endpoint": "remaining activity", "result": "98%"}
{"SMILES": "CCN(CC)CCNC(=O)c1c(C)[nH]c(/C=C2\\C(=O)Nc3ccc(F)cc32)c1C", "test": "cell-free assay", "setting": "0.5 µM", "endpoint": "remaining signal", "result": "57.4%"}
{"SMILES": "Cc1sc(C(=O)NC2COC2)cc1-n1cc(NC(=O)Nc2c(F)cccc2Cl)cn1", "test": "enzyme activity, inhibitor", "setting": "10 µM", "endpoint": "remaining activity", "result": "105%"}
{"SMILES": "CCc1ccccc1C(=O)Nc1n[nH]c2c(C)c(F)c(C3C(C#N)=C(C)N(C)C(C)=C3C#N)cc12", "test": "cell-free assay, competition with immobilised ligand", "setting": "1 µM", "endpoint": "remaining binding", "result": "82%"}
{"SMILES": "COc1cccc2c(NCc3ccccc3)nc(-n3c(N)nc4ccccc43)nc12", "test": "target engagement in cells, inhibitor, chemoproteomics", "setting": "20 mM", "endpoint": "inhibition", "result": "-11.6%"}
{"SMILES": "Cc1cc(NC(=O)c2cccc(S(F)(F)(F)(F)F)c2)cc(-n2ccn3nc(-c4cccnc4)cc23)c1", "test": "cell-free assay, competition with immobilised ligand", "setting": "1 µM", "endpoint": "remaining binding", "result": "75.2%"}
{"SMILES": "COc1cc2c(N3CCN(C(=O)Nc4ccc(OC(C)C)cc4)CC3)ncnc2cc1OCCCN1CCCCC1", "test": "cell-free assay", "setting": "0.5 µM", "endpoint": "remaining signal", "result": "101%"}
{"SMILES": "O=C(Nc1cnn(-c2csc(C(=O)NC3COC3)c2)c1)Nc1ccccc1Cl", "test": "enzyme activity, inhibitor", "setting": "5 µM", "endpoint": "remaining activity", "result": "111%"}
{"SMILES": "c1ccc(N2CCN(Cc3nc4ccccc4[nH]3)CC2)nc1", "test": "binding, competition with immobilised ligand", "setting": "1 µM", "endpoint": "remaining binding", "result": "100%"}
{"SMILES": "CS(=O)(=O)CCNCc1ccc(-c2ccc3ncnc(Nc4ccc(OCc5cccc(F)c5)c(Cl)c4)c3c2)o1", "test": "cell-free assay", "setting": "0.5 µM", "endpoint": "remaining signal", "result": "106%"}
{"SMILES": "Nc1cnc(N2CCc3cc(S(=O)(=O)Nc4c(F)cc(Cl)cc4F)cc(N4CCCC4=O)c32)nc1", "test": "cell-free assay, competition with immobilised ligand", "setting": "1 µM", "endpoint": "remaining binding", "result": "100%"}
{"SMILES": "O=C1Nc2ccc(Cl)cc2C1=Cc1cc(Cl)c(O)c(Cl)c1", "test": "cell-free assay", "setting": "0.5 µM", "endpoint": "remaining signal", "result": "92.2%"}
{"SMILES": "Nc1ncnc2occ(-c3ccc(NC(=O)Nc4cc(C(F)(F)F)ccc4F)cc3)c12", "test": "cell-free assay, inhibitor", "setting": "20 µM", "endpoint": "remaining signal", "result": "0.6%"}
